# In ChEMBL document CHEMBL1671714, “High-level azithromycin resistance occurs in Neisseria gonorrhoeae as a result of a single point mutation in the 23S rRNA genes” (2010):
# The source made the active and inactive calls. No cut-off for these calls is given here.
# What was measured:
# Neisseria gonorrhoeae [1] = test: Antimicrobial activity against Neisseria gonorrhoeae isolate 252611 NG-MAST sequence type 470 harboring A2059G mutation in 23S rRNA V domain allele 2 by Etest; assay type: functional
# In short: (§1)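 Isolates were revived from −80°C cryopreservative stocks by 18 to 20 h of growth on GC agar base with 1% IsoVitaleX at 36°C under 5% CO2, then subcultured. Erythromycin and azithromycin MICs were read by Etest.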
# Neisseria gonorrhoeae [2] = test: Antimicrobial activity against Neisseria gonorrhoeae harboring A2059G mutation in 23S rRNA V domain allele 1, allele 3 and allele 4 by Etest; assay type: functional; in short: as §1
# Neisseria gonorrhoeae [3] = test: microbe, parasite or virus in culture
# Neisseria gonorrhoeae [4] = test: Antimicrobial activity against Neisseria gonorrhoeae isolate 254921 NG-MAST sequence type 649 selected after 2 to 8 mg/L of compound by Etest; assay type: functional
# Neisseria gonorrhoeae [5] = test: Antimicrobial activity against Neisseria gonorrhoeae isolate 254921 NG-MAST sequence type 649 by Etest; assay type: functional; in short: as §1
# Neisseria gonorrhoeae [6] = test: Antimicrobial activity against Neisseria gonorrhoeae C2611T mutation in 23S rRNA domain V allele 3 by Etest; assay type: functional; in short: as §1
# Neisseria gonorrhoeae [7] = test: Antimicrobial activity against Neisseria gonorrhoeae harboring A2059G mutation in 23S rRNA V domain allele 1, allele 2 and allele 4 by Etest; assay type: functional; in short: as §1
# Neisseria gonorrhoeae [8] = test: Antimicrobial activity against Neisseria gonorrhoeae expressing wild type 23S rRNA by Etest; assay type: functional; in short: as §1
# Neisseria gonorrhoeae [9] = test: microbe, parasite or virus in culture; settings: isolate 136
# Neisseria gonorrhoeae [10] = test: Antimicrobial activity against Neisseria gonorrhoeae harboring A2059G mutation in 23S rRNA V domain allele 1, allele 2, allele 3 and allele 4 by Etest; assay type: functional; in short: as §1
# Neisseria gonorrhoeae [11] = test: Antimicrobial activity against Neisseria gonorrhoeae isolate 136 NG-MAST sequence type 1704 harboring A2059G mutation in 23S rRNA V domain allele 1, allele 2, allele 3 and allele 4 selected after 0.5 to 8 mg/L of erythromycin by Etest; assay type: functional
# In short: (§2)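 Single-colony expansions of the parent isolate (~1 × 10^8 CFU by viable count) were spread on GC agar with 1% IsoVitaleX containing erythromycin in 2-fold steps from 0.5 to 8.0 mg/liter, and incubated 24 h at 36°C under 5% CO2. Growth on the highest-concentration plate was subcultured, confirmed as gonococcus (Gram stain, oxidase, Phadebact GC), and azithromycin and erythromycin MICs were read by Etest. Passages were run in duplicate.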
# Neisseria gonorrhoeae [12] = test: Antimicrobial activity against Neisseria gonorrhoeae isolate 352521 NG-MAST sequence type 1443 harboring A2059G mutation in 23S rRNA V domain allele 1, allele 2, allele 3 and allele 4 selected after 0.5 to 8 mg/L of erythromycin by Etest; assay type: functional; in short: as §2
# Neisseria gonorrhoeae [13] = test: Antimicrobial activity against Neisseria gonorrhoeae harboring A2059G mutation in 23S rRNA domain V allele 4 by Etest; assay type: functional; in short: as §1
# Neisseria gonorrhoeae [14] = test: microbe, parasite or virus in culture; settings: isolate 352521
# Neisseria gonorrhoeae [15] = test: microbe, parasite or virus in culture; remark: listed apart in the source
# Neisseria gonorrhoeae [16] = test: Antimicrobial activity against Neisseria gonorrhoeae harboring A2059G mutation in 23S rRNA domain V allele 2 by Etest; assay type: functional; in short: as §1
# Neisseria gonorrhoeae [17] = test: Antimicrobial activity against Neisseria gonorrhoeae isolate 252611 NG-MAST sequence type 470 harboring A2059G mutation in 23S rRNA V domain allele 1, allele 2, allele 3 and allele 4 selected after 0.5 to 8 mg/L of erythromycin by Etest; assay type: functional; in short: as §2
# Neisseria gonorrhoeae [18] = test: Antimicrobial activity against Neisseria gonorrhoeae isolate 254921 NG-MAST sequence type 649 selected after 4 mg/L of erythromycin by Etest; assay type: functional, organism-based
Compound,MIC (Neisseria gonorrhoeae [1]) [µg/mL],MIC (Neisseria gonorrhoeae [2]) [µg/mL],MIC (Neisseria gonorrhoeae [3]) [µg/mL],MIC (Neisseria gonorrhoeae [4]) [µg/mL],MIC (Neisseria gonorrhoeae [5]) [µg/mL],MIC (Neisseria gonorrhoeae [6]) [µg/mL],MIC (Neisseria gonorrhoeae [7]) [µg/mL],MIC (Neisseria gonorrhoeae [8]) [µg/mL],MIC (Neisseria gonorrhoeae [9]) [µg/mL],MIC (Neisseria gonorrhoeae [10]) [µg/mL],MIC (Neisseria gonorrhoeae [11]) [µg/mL],MIC (Neisseria gonorrhoeae [12]) [µg/mL],MIC (Neisseria gonorrhoeae [13]) [µg/mL],MIC (Neisseria gonorrhoeae [14]) [µg/mL],MIC (Neisseria gonorrhoeae [15]) [µg/mL],MIC (Neisseria gonorrhoeae [16]) [µg/mL],MIC (Neisseria gonorrhoeae [17]) [µg/mL],Activity (Neisseria gonorrhoeae [18])
CC[C@H]1OC(=O)[C@H](C)[C@@H](O[C@H]2C[C@@](C)(OC)[C@@H](O)[C@H](C)O2)[C@H](C)[C@@H](O[C@@H]2O[C@H](C)C[C@H](N(C)C)[C@H]2O)[C@](C)(O)C[C@@H](C)CN(C)[C@H](C)[C@@H](O)[C@]1(C)O [AZITHROMYCIN],0.38,≥ 256,2,1.5,0.25,0.06,≥ 256,0.06,0.25,≥ 256,> 256,> 256,0.06,0.25,2,0.06,> 256,
CC[C@H]1OC(=O)[C@H](C)[C@@H](O[C@H]2C[C@@](C)(OC)[C@@H](O)[C@H](C)O2)[C@H](C)[C@@H](O[C@@H]2O[C@H](C)C[C@H](N(C)C)[C@H]2O)[C@](C)(O)C[C@@H](C)C(=O)[C@H](C)[C@@H](O)[C@]1(C)O [ERYTHROMYCIN],,,,4,3,,,,,,,,,,,,,Active
